Converted amounts (≈) assume the structure as drawn.
Key:
[1] = system: Escherichia coli (ATCC 8739); test: MIC, broth microdilution; format: cell-based; conditions: ATCC8739, read-out: Minimum inhibitory concentration (MIC), EC
Method in brief: (§1)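 Broth microdilution per CLSI in Mueller-Hinton broth, using two-fold serial dilutions of test compound and reference drugs from 512 to 0.25. Bacterial broth cultures were grown 2-6 h to 0.5 McFarland turbidity, then diluted with sterile solution to the final inoculum. MIC is reported in µg/mL.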

[2] = system: Pseudomonas aeruginosa (MCCB 0035); test: MIC, broth microdilution; format: cell-based; conditions: read-out: Minimum inhibitory concentration (MIC), PA
Method in brief: as §1

[3] = system: Klebsiella aerogenes (NCIM-2098); test: MIC, broth microdilution; format: cell-based; conditions: NCIM2098, read-out: Minimum inhibitory concentration (MIC), KA
Method in brief: (§2)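 Antibacterial MICs by CLSI broth microdilution in Mueller-Hinton broth. Test compounds and standard drugs are serially diluted two-fold from 512 to 0.25. The bacterial broth culture is grown 2-6 h to a 0.5 McFarland turbidity, then adjusted with sterile solution to the final inoculum.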

[4] = system: Staphylococcus aureus (ATCC 29213); test: MIC, broth microdilution; format: cell-based; conditions: ATCC29213, read-out: Minimum inhibitory concentration (MIC), SA
Method in brief: as §2

[5] = system: Bacillus cereus (NCIM-2458); test: MIC, broth microdilution; format: cell-based; conditions: NCIM2458, read-out: Minimum inhibitory concentration (MIC), BC
Method in brief: as §1

[6] = system: Aspergillus niger (NCIM 2191); test: MIC, broth microdilution; format: cell-based; conditions: NCIM2191, read-out: Minimum inhibitory concentration (MIC), AN
Method in brief: (§3)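 Antifungal MICs by CLSI broth microdilution in Sabouraud liquid medium. Test compounds and standard drugs are serially diluted two-fold from 512 to 0.25. The fungal broth culture is grown 24 h at 35 °C to a 0.5 McFarland turbidity, then adjusted with sterile solution to the final inoculum.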

[7] = system: Candida albicans (NCIM 2087); test: MIC, broth microdilution; format: cell-based; conditions: NCIM2087, read-out: Minimum inhibitory concentration (MIC), CA
Method in brief: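 CLSI broth microdilution in Sabouraud liquid medium, with test compound two-fold serially diluted from 512 to 0.25. Fungal broth culture grown 24 h at 35 °C to 0.5 McFarland turbidity, then adjusted with sterile solution to a final […] inoculum. MIC expressed in µg/mL.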

[8] = system: Aspergillus fumigatus (NCIM 2081); test: MIC, broth microdilution; format: cell-based; conditions: NCIM2081, read-out: Minimum inhibitory concentration (MIC), AF
Method in brief: as §3

[9] = system: Cryptococcus neoformans (ATCC 9011); test: MIC, broth microdilution; format: cell-based; conditions: ATCC9011, read-out: Minimum inhibitory concentration (MIC), CN
Method in brief: as §3

[10] = system: Escherichia coli (ATCC 8739); test: Agar disk diffusion, inhibition zone; format: cell-based; conditions: 100 µg/8 mm disc, triplicate, mean ± SD
Method in brief: (§4)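 Agar disk diffusion on Mueller-Hinton agar plates seeded with a standard bacterial suspension. Test compound stock in DMSO, diluted with distilled water; 8 mm sterile filter-paper discs soaked in the solution. Ampicillin was the reference. Plates incubated at 35 °C for 24 h, in triplicate. Read-out is the average inhibition-zone diameter (mm) around each disc.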

[11] = system: Pseudomonas aeruginosa (MCCB 0035); test: Agar disk diffusion, inhibition zone; format: cell-based; conditions: 100 µg/8 mm disc, triplicate, mean ± SD
[12] = system: Salmonella typhimurium (NCIM-2501); test: Agar disk diffusion, inhibition zone; format: cell-based; conditions: 100 µg/8 mm disc, triplicate, mean ± SD
[13] = system: Klebsiella aerogenes (NCIM-2098); test: Agar disk diffusion, inhibition zone; format: cell-based; conditions: 100 µg/8 mm disc, triplicate, mean ± SD
[14] = system: Staphylococcus aureus (ATCC 29213); test: Agar disk diffusion, inhibition zone; format: cell-based; conditions: 100 µg/8 mm disc, triplicate, mean ± SD
Method in brief: as §4

[15] = system: Bacillus cereus (NCIM-2458); test: Agar disk diffusion, inhibition zone; format: cell-based; conditions: 100 µg/8 mm disc, triplicate, mean ± SD
[16] = system: Lactobacillus casei (NCIM-2651); test: Agar disk diffusion, inhibition zone; format: cell-based; conditions: 100 µg/8 mm disc, triplicate, mean ± SD
[17] = system: Streptococcus pneumonia (ATCC 49619); test: Agar disk diffusion, inhibition zone; format: cell-based; conditions: 100 µg/8 mm disc, triplicate, mean ± SD
[18] = system: Aspergillus niger (NCIM 2191); test: Agar disk diffusion, inhibition zone; format: cell-based; conditions: 100 µg/8 mm disc, triplicate, mean ± SD
Method in brief: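 For the fungal strain, discs soaked in test compound solution (DMSO stock diluted with distilled water) sat on seeded Mueller-Hinton agar. Clotrimazole was the reference. Incubation ran 48 h at 35 °C, in triplicate. Zone of growth inhibition recorded in mm as the mean diameter around each disc.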

[19] = system: Candida albicans (NCIM 2087); test: Agar disk diffusion, inhibition zone; format: cell-based; conditions: 100 µg/8 mm disc, triplicate, mean ± SD
[20] = system: Aspergillus fumigatus (NCIM 2081); test: Agar disk diffusion, inhibition zone; format: cell-based; conditions: 100 µg/8 mm disc, triplicate, mean ± SD
[21] = system: Cryptococcus neoformans (ATCC 9011); test: Agar disk diffusion, inhibition zone; format: cell-based; conditions: 100 µg/8 mm disc, triplicate, mean ± SD
[22] = system: Vaccinia virus; test: microbe, parasite or virus in culture; format: cell-based; conditions: Orthopoxvirus vaccinia, HEL, read-out: Antiviral EC50, Vaccinia virus
[23] = system: Adeno virus-2; test: CPE reduction assay in HEL cells; format: cell-based; conditions: read-out: Antiviral EC50, Adeno virus-2
[24] = system: Madin Darby canine kidney (MDCK) cells; conditions: dog
[25] = system: MT4 cells; conditions: MT4 cell cultures; colorimetric MTT cell viability assay
[26] = system: Para-influenza-3 virus; test: CPE reduction assay in Vero cells; format: cell-based, Parainfluenza-3 virus; conditions: read-out: Antiviral EC50, Para-influenza-3 virus
[27] = system: Yellow Fever virus; test: microbe, parasite or virus in culture; format: cell-based; conditions: read-out: Antiviral EC50, Yellow Fever virus
[28] = system: Vero cells

Compound: Cc1ccc(S(=O)(=O)N2C(=O)CSC2c2cccc(C)c2)cc1 (centres unmarked) [5s, 2-(3-Methylphenyl)-3-[(4-methylphenyl)sulfonyl]-1,3-thiazolidin-4-one]
- MIC [1]: 16 µg/mL (≈ 46 µM)
- MIC [2]: 64 µg/mL (≈ 184 µM)
- MIC [3]: 128 µg/mL (≈ 368 µM)
- MIC [4]: 128 µg/mL (≈ 368 µM)
- MIC [5]: 64 µg/mL (≈ 184 µM)
- MIC [6]: 128 µg/mL (≈ 368 µM)
- MIC [7]: 64 µg/mL (≈ 184 µM)
- MIC [8]: 64 µg/mL (≈ 184 µM)
- MIC [9]: 128 µg/mL (≈ 368 µM)
- Diameter of growth inhibition zone, EC [10]: 17 ± 1.5 mm
- Diameter of growth inhibition zone, PA [11]: 15 ± 0.32 mm
- Diameter of growth inhibition zone, ST [12]: 10 ± 0.4 mm
- Diameter of growth inhibition zone, KA [13]: 08 ± 1.3 mm
- Diameter of growth inhibition zone, SA [14]: 13 ± 1.5 mm
- Diameter of growth inhibition zone, BC [15]: 10 ± 0.2 mm
- Diameter of growth inhibition zone, LC [16]: 10 ± 0.6 mm
- Diameter of growth inhibition zone, SP [17]: 08 ± 0.4 mm
- Diameter of growth inhibition zone, AN [18]: 9.6 ± 0.63 mm
- Diameter of growth inhibition zone, CA [19]: 10 ± 1.1 mm
- Diameter of growth inhibition zone, AF [20]: 9.2 ± 1.5 mm
- Diameter of growth inhibition zone, CN [21]: 9 ± 0.5 mm

Compound: Cc1ccc(C2SCC(=O)N2S(=O)(=O)c2ccc(C)cc2)cc1 (centres unmarked) [5t, 2-(4-Methylphenyl)-3-[(4-methylphenyl)sulfonyl]-1,3-thiazolidin-4-one]
- MIC [1]: 64 µg/mL (≈ 184 µM)
- MIC [2]: 128 µg/mL (≈ 368 µM)
- MIC [3]: > 256 µg/mL
- MIC [4]: 64 µg/mL (≈ 184 µM)
- MIC [5]: > 256 µg/mL
- MIC [6]: 128 µg/mL (≈ 368 µM)
- MIC [7]: 128 µg/mL (≈ 368 µM)
- MIC [8]: 64 µg/mL (≈ 184 µM)
- MIC [9]: > 256 µg/mL
- Diameter of growth inhibition zone, EC [10]: 12 ± 1.2 mm
- Diameter of growth inhibition zone, PA [11]: 11 ± 0.65 mm
- Diameter of growth inhibition zone, ST [12]: 07 ± 0.7 mm
- Diameter of growth inhibition zone, KA [13]: 07 ± 0.6 mm
- Diameter of growth inhibition zone, SA [14]: 12 ± 1.9 mm
- Diameter of growth inhibition zone, BC [15]: 07 ± 0.84 mm
- Diameter of growth inhibition zone, LC [16]: 08 ± 0.5 mm
- Diameter of growth inhibition zone, SP [17]: 07 ± 0.7 mm
- Diameter of growth inhibition zone, AN [18]: 9.5 ± 0.9 mm
- Diameter of growth inhibition zone, CA [19]: 9.8 ± 0.23 mm
- Diameter of growth inhibition zone, AF [20]: 09 ± 1.5 mm
- Diameter of growth inhibition zone, CN [21]: 10 ± 0.9 mm

Compound: Nc1nc2c(ncn2COCCO)c(=O)[nH]1 [Acyclovir, reference compound]
- EC50 [22]: > 250 µM

Compound: Cc1cn([C@H]2C[C@H](F)[C@@H](CO)O2)c(=O)[nH]c1=O [Alovudine, reference compound]
- EC50 [23]: 1.4 µM

Compound: NC12CC3CC(CC(C3)C1)C2 [Amantadine, reference compound]
- Cytotoxicity, Minimum cytotoxic conc. [24]: >100 µM

Compound: Cc1cn([C@H]2C[C@H](N=[N+]=[N-])[C@@H](CO)O2)c(=O)[nH]c1=O [Azidothymidine, reference compound]
- Minimum cytotoxic conc. [25]: >2 µM

Compound: O=c1[nH]cnc2c1ncn2[C@H]1CC[C@@H](CO)O1 [Didanosine, reference compound]
- Minimum cytotoxic conc. [25]: >50 µM

Compound: Nc1nc(O)c2ncn(COC(CO)CO)c2n1 [Ganciclovir, reference compound]
- EC50 [22]: > 100 µM

Compound: Nc1ccn([C@@H]2CS[C@H](CO)O2)c(=O)n1 [Lamivudine, reference compound]
- Minimum cytotoxic conc. [25]: >20 µM

Compound: Cc1ccnc2c1NC(=O)c1cccnc1N2C1CC1 [Nevirapine, reference compound]
- Minimum cytotoxic conc. [25]: >4 µM

Compound: CC(N)C12CC3CC(CC(C3)C1)C2 (centres unmarked) [Rimantadine, reference compound]
- Cytotoxicity, Minimum cytotoxic conc. [24]: >200 µM

Compound: Nc1ccn([C@H]2CC[C@@H](CO)O2)c(=O)n1 [Zalcitabine, reference compound]
- EC50 [23]: 50 µM

Compound: CC(=O)N[C@H]1[C@H]([C@H](O)[C@H](O)CO)OC(C(=O)O)=C[C@@H]1N=C(N)N [Zanamivir, reference compound]
- Cytotoxicity, Minimum cytotoxic conc. [24]: >100 µM

Compound: dextran sulfate [DS-10.000, reference compound]
- EC50 [26]: > 100 µM
- EC50 [27]: 0.8 µM
- Minimum cytotoxic conc. [28]: >100 µM

Reference: article PMC8268672 (Bioorganic Chemistry, 2021)
